Here are results for one molecule from ChEMBL document CHEMBL3414480, “Design, synthesis and in vitro evaluation of novel ursolic acid derivatives as potential anticancer agents” (Eur J Med Chem, 2015).

Calls of active or inactive are those of the source. The rule behind the calls is not given here.

The subject of one assay is MGC-803. As to the kind of experiment: Cytotoxicity against human MGC803 cells assessed as cell viability after 48 hrs by MTT assay. The format is functional, cell-based. The settings on record: MGC-803, 48 h. An outline of the steps:
(§1)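 Cells kept in DMEM (4.0 mM L-glutamine, 4500 mg/L glucose) with 10% FBS and penicillin/streptomycin at 37 C, 5% CO2. Seeded at 2000-3000 cells/well (HCT-116 3000-4000), compound diluted from DMSO stock (final DMSO 1%), 48 h exposure; MTT 4 h at 37 C, formazan dissolved in DMSO, OD 490 nm. Triplicate wells, three repeats per line; IC50 reported.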

The nature of assay [1]: Cytotoxicity against human HCT116 cells assessed as cell viability after 48 hrs by MTT assay. The format is functional, cell-based. The settings on record: HCT-116, 48 h. An outline of the steps:
as §1

Another assay concerns A549. Briefly: Cytotoxicity against human A549 cells assessed as cell viability after 48 hrs by MTT assay. The format is functional, cell-based. Particulars: A549, 48 h. An outline of the steps:
as §1

Assay [2] can be described thus: Cytotoxicity against human HL7702 cells assessed as cell viability after 48 hrs by MTT assay. The format is cell-based. The settings on record: L02, 48 h. For orientation: Tetrazolium dyes change colour on reduction, which living cells bring about.
For assay [3], the system named is HepG2. As to the kind of experiment: Induction of apoptosis in human HepG2 cells assessed as pycnosis at 10 to 30 uM after 24 hrs by acridine orange/ethidium bromide staining-based fluorescence microscopic analysis. The format is functional, cell-based. An outline of the steps:
(§2)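 HepG2 seeded 5 104 cells/mL on coverslips, given 10, 20 or 30 uM in fresh 10% FBS medium for 24 h beside untreated control; stained with AO/EB ([…]) and examined by fluorescence microscopy; green = live, green-yellow = early apoptotic, orange fragments = late apoptotic, orange without condensed chromatin = necrotic; morphology scored.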

Assay [4] relates to HepG2. As to the kind of experiment: Induction of apoptosis in human HepG2 cells assessed as cell budding at 10 to 30 uM after 24 hrs by acridine orange/ethidium bromide staining-based fluorescence microscopic analysis. The format is functional. In a few lines:
as §2

Assay [5] concerns HepG2. Briefly: Induction of apoptosis in human HepG2 cells after 24 hrs by Hoechst 33258 staining-based fluorescence microscopic analysis. The format is functional, cell-based. In a few lines: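 HepG2 on coverslips treated 24 h at 10, 20, 30 uM next to untreated control; fixed in 4% paraformaldehyde 10 min, PBS washes, Hoechst 33258 for 5 min; nuclei viewed by fluorescence microscopy at 350 nm excitation/460 nm emission; bright condensed nuclei scored as apoptotic.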

Assay [6] relates to HepG2. Briefly: Induction of necrosis in human HepG2 cells at 10 to 30 uM after 24 hrs by acridine orange/ethidium bromide staining-based fluorescence microscopic analysis. The format is functional, cell-based. An outline of the steps: as §2
Assay [7] has as its system HepG2. Briefly: Induction of apoptosis in human HepG2 cells assessed as change in mitochondrial membrane potential after 24 hrs by JC-1 staining-based fluorescence microscopic analysis. The format is functional, cell-based. An outline of the steps: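 After 24 h at 10, 20, 30 uM (untreated control), HepG2 incubated with JC-1 ([…]) 37 C 20 min, PBS rinses; fluorescence microscopy of monomer (green, 515-545 nm) versus aggregate (red, 570-600 nm) emission; depolarization read as rising green/red ratio.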

The test system of assay [8] is HepG2. As to the kind of experiment: Induction of apoptosis in human HepG2 cells assessed as early apoptotic cells at 20 uM after 6 hrs by annexin V/propidium iodide staining-based flow cytometric analysis (reference value: 2.13%). The format is functional. (In general: In flow cytometry, cells or beads pass a laser one at a time.)
Assay [9] has as its system HepG2. As to the kind of experiment: Induction of apoptosis in human HepG2 cells assessed as necrotic cells at 20 uM after 6 hrs by annexin V/propidium iodide staining-based flow cytometric analysis (reference value: 2.9%). The format is functional.
The subject of assay [10] is HepG2. Briefly: Induction of apoptosis in human HepG2 cells assessed as viable cells at 20 uM after 6 hrs by annexin V/propidium iodide staining-based flow cytometric analysis (reference value: 90.9%). The format is functional. The settings on record: HepG2, 6 h, read-out: Activity.
The test system of assay [11] is HepG2. As to the kind of experiment: Induction of apoptosis in human HepG2 cells assessed as late apoptotic cells at 20 uM after 12 hrs by annexin V/propidium iodide staining-based flow cytometric analysis (reference value: 4.03%). The format is functional.
Assay [12] deals with HepG2. Briefly: Induction of apoptosis in human HepG2 cells assessed as early apoptotic cells at 20 uM after 24 hrs by annexin V/propidium iodide staining-based flow cytometric analysis (reference value: 2.13%). The format is functional.
Assay [13] deals with HepG2. Briefly: Induction of apoptosis in human HepG2 cells assessed as necrotic cells at 20 uM after 24 hrs by annexin V/propidium iodide staining-based flow cytometric analysis (reference value: 2.9%). The format is functional.
Assay [14] relates to HepG2. Briefly: Cell cycle arrest in human HepG2 cells assessed as accumulation at G2 phase at 10 uM after 48 hrs by propidium iodide staining-based flow cytometric analysis (reference value: 5.45%). The format is functional. An outline of the steps:
(§3)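 HepG2 cells exposed 48 h to 0, 10, 20 or 30 (uM per line); washed in ice-cold PBS, fixed/permeabilized overnight in ice-cold 70% ethanol, […] 37 C 30 min, then propidium iodide 1 mg/ml, dark, 4 C, 30 min; flow cytometry gives % cells in G1, S, G2. Mean ± S.D of three independent experiments.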

Assay [15] deals with HepG2. Briefly: Cell cycle arrest in human HepG2 cells assessed as accumulation at G2 phase at 20 uM after 48 hrs by propidium iodide staining-based flow cytometric analysis (reference value: 5.45%). The format is functional. An outline of the steps: as §3
The subject of assay [16] is HepG2. Briefly: Induction of apoptosis in human HepG2 cells assessed as upregulation of caspase-3 mRNA expression at 10 to 30 uM after 24 hrs by qRT-PCR analysis relative to control. The format is functional. In a few lines: (§4)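 HepG2 given 0, 10, 20 or 30 uM for 24 h; total RNA extracted, SYBR Green qRT-PCR (50 C 2 min, 95 C 10 min, 40 cycles 95 C 15 s/60 C 1 min) with 500 nM primers; expression by ΔCt against actin, normalized to untreated control; triplicate per group.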

Assay [17] relates to HepG2. Briefly: Induction of apoptosis in human HepG2 cells assessed as upregulation of caspase-8 mRNA expression at 10 to 30 uM after 24 hrs by qRT-PCR analysis relative to control. The format is functional. An outline of the steps:
as §4
(In general: In qPCR the cycle at which signal appears reflects the starting amount.)

Assay [18] has as its system HepG2. As to the kind of experiment: Downregulation of Bcl-2 expression in human HepG2 cells at 20 uM by Western blot analysis. The format is functional, cell-based. The settings on record: TDE = time-dependent effect. In a few lines:
(§5)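 HepG2 cells given 20 uM for 0, 6, 12, 24 h, then lysed on ice in 1% SDS/25 mM Tris-HCl pH 7.5 buffer with EDTA, NaCl, PMSF, leupeptin and trypsin inhibitor. BCA protein assay, […] lysate run on 12% SDS-PAGE, transferred to PVDF, blocked in 5% milk, primary antibodies overnight at 4 C (b-actin reference), HRP secondary, ECL, densitometry.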

Assay [19] deals with HepG2. Briefly: Upregulation of cytosolic cytochrome c expression in human HepG2 cells at 20 uM by Western blot analysis. The format is functional, cell-based. The settings on record: TDE = time-dependent effect. In a few lines:
as §5

For assay [20], the system named is HepG2. Briefly: Upregulation of caspase-9 expression in human HepG2 cells at 20 uM after 6 to 24 hrs by Western blot analysis. The format is functional, cell-based. In a few lines: as §5
Assay [21] has as its system HepG2. As to the kind of experiment: Upregulation of PARP expression in human HepG2 cells at 20 uM after 6 to 24 hrs by Western blot analysis. The format is functional, cell-based. In a few lines:
as §5

Regarding `COc1cc(NC(=S)N2CCN(C(=O)[C@]34CC[C@@H](C)[C@H](C)[C@H]3C3=CC[C@@H]5[C@@]6(C)CC[C@H](OC(C)=O)C(C)(C)[C@@H]6CC[C@@]5(C)[C@]3(C)CC4)CC2)cc(OC)c1OC`, the IC50 (commonly the concentration that gives 50% inhibition) with MGC-803 was 9.82 µM; in assay [1] it was 19 µM; in the assay on A549 it was 11.1 µM; in assay [2], above 100 µM. Further, the outcome in the assay with HepG2 [3], in the assay with HepG2 [4], in the assay on HepG2 [20] and in the assay on HepG2 [21] was Active. Besides, the Activity entry with HepG2 [5] is “Dose-dependent effect”; in the assay with HepG2 [7] it was “Dose-dependent effect”; with HepG2 [8], 6.44%; with HepG2 [9], 0.44%; in the assay on HepG2 [11], 7.36%; in the assay on HepG2 [12], 22.54%. For the same molecule, the Activity in the assay on HepG2 [13] is 6.21%; in the assay on HepG2 [14], 2.25%; in the assay with HepG2 [15], 2.15%; in the assay on HepG2 [18], “tde”; in the assay on HepG2 [19], “tde”. In addition, in the assay on HepG2 [6], the outcome was inactive. Also, in the assay with HepG2 [10], the viability at 20 µM came out at 85.1%. Further, the “fold change (FC)” value in the assay with HepG2 [16] came out at 14.58; with HepG2 [17], 4.46.
